Results reported in ChEMBL document CHEMBL1135483, “N-Substituted 4-amino-3,3-dipropyl-2(3H)-furanones: new positive allosteric modulators of the GABA(A) receptor sharing electrophysiological properties with the anticonvulsant loreclezole” (2002).

Legend:
[1] = target: T1, GABA-A receptor; alpha-1/beta-2/gamma-2 (Rattus norvegicus) (UniProt P18508+P62813+P63138); assay: (§1) Percent stimulation of GABA-induced currents in Xenopus Oocytes expressing rat GABA-A receptor alpha-1-beta-2-gamma-2 subunits at 200 uM; assay type: functional, cell-based
Summary of the method: (§2)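 Oocytes expressing recombinant rat α1β2γ2 GABA-A receptors (cRNA injected in 5 mM K-Hepes, pH 6.8) were recorded by two-electrode voltage clamp at -80 mV in 90 mM NaCl, 1 mM KCl, 1 mM MgCl2, 1 mM CaCl2, 10 mM Na-Hepes, pH 7.4. Compound was co-applied with GABA at 2-4% of maximal current for 20 s, then 4 min washout. Values are the mean of three assays ± SEM.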

[2] = target: T1, GABA-A receptor; alpha-1/beta-2/gamma-2 (Rattus norvegicus); assay: Percent stimulation of GABA-induced currents in Xenopus Oocytes expressing rat GABA-A receptor alpha-1-beta-2-gamma-2 subunits at 5 uM; assay type: functional, cell-based
Summary of the method: (§3)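 Xenopus laevis oocytes were injected with cRNA for rat receptor subunits and recorded by two-electrode voltage clamp at -80 mV. Bath was 90 mM NaCl, 1 mM KCl, 1 mM MgCl2, 1 mM CaCl2, 10 mM Na-Hepes pH 7.4. GABA giving about 2-4% of maximal current was applied for 20 s alone or with compound, with 4 min washout. Result is % change in current; average of three.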

[3] = target: T2, GABA-A receptor; anion channel (Rattus norvegicus) (UniProt O09028+P15431+P18506+P18508+P19969+P20236+P23574+P23576+P28471+P28473+P30191+P62813+P63079+P63138+Q91ZM7+Q9ES14); assay: Displacement of [35S]TBPS from Gamma-aminobutyric acid A (GABA-A) receptor of rat brain membranes at 100 uM; assay type: cell membranes; details: Membrane
Summary of the method: (§4)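 Rat cerebellum or forebrain (brain minus cerebellum) membranes, about 1 mg/mL protein, were incubated with 2 nM [35S]-TBPS in 50 mM Tris-citrate pH 7.4 plus 200 mM NaBr for 180 min at room temperature. Nonspecific binding was defined with 10 µM TBPS. Samples were filtered on GF/B and counted by scintillation. Result is % displacement; at least three experiments in triplicate.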

[4] = target: T2, GABA-A receptor; anion channel (Rattus norvegicus); assay: Displacement of [3H]flunitrazepam from GABA-A receptor of rat brain membranes at 100 uM; assay type: cell membranes; details: Membrane
Summary of the method: (§5)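 Cerebellar or forebrain rat membranes, about 1 mg/mL protein, were incubated 90 min at 4 °C with 2 nM [3H]flunitrazepam in 50 mM Tris-citrate pH 7.4 with 150 mM NaCl. Nonspecific binding was set with 10 µM diazepam. Samples were filtered on GF/B and counted by scintillation. Result is % displacement or stimulation; at least three experiments in triplicate.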

[5] = target: T2, GABA-A receptor; anion channel (Rattus norvegicus); assay: (§6) Displacement of [3H]muscimol from Gamma-aminobutyric acid A (GABA-A) receptor of rat brain membranes at 100 uM; assay type: cell membranes; details: Membrane
Summary of the method: as §5, with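 “[3H]muscimol” for “[3H]flunitrazepam”, “taken” for “set”, “GABA. Filters” for “diazepam. Samples”, “rinsed twice with ice-cold buffer” for “filtered on GF/B”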

[6] = target: T1, GABA-A receptor; alpha-1/beta-2/gamma-2 (Rattus norvegicus); assay: Percent stimulation of GABA-induced currents in Xenopus Oocytes expressing rat GABA-A receptor alpha-1-beta-2-gamma-2 subunits at 100 uM; assay type: functional, cell-based; summary of the method: as §3
[7] = tested on: GABA-A receptor alpha-1/beta-2 (Rattus norvegicus); assay: Percent stimulation of GABA-induced currents in Xenopus Oocytes expressing rat GABA-A receptor alpha-1-beta-2 subunits at 100 uM
[8] = Percent stimulation of GABA-induced currents in Xenopus Oocytes expressing mutant rat GABA-A receptor alpha-1-beta-2(N265S) subunits at 100 uM; assay type: functional; summary of the method: as §3
[9] = target: T1, GABA-A receptor; alpha-1/beta-2/gamma-2 (Rattus norvegicus); assay: as §1; assay type: functional, cell-based; summary of the method: as §2; remark: listed apart in the source
[10] = target: T1, GABA-A receptor; alpha-1/beta-2/gamma-2 (Rattus norvegicus); assay: Percent stimulation of GABA-induced currents in Xenopus Oocytes expressing rat GABA-A receptor alpha-1-beta-2-gamma-2 subunits at 2 uM; assay type: functional, cell-based; summary of the method: as §2
[11] = species: Rattus norvegicus; assay: as §6; assay type: cell membranes; details: Membrane
Summary of the method: as §5, with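 “[3H]muscimol” for “[3H]flunitrazepam”, “taken” for “set”, “GABA. Filters” for “diazepam. Samples”, “rinsed twice with ice-cold buffer” for “filtered on GF/B”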

[12] = target: T2, GABA-A receptor; anion channel (Rattus norvegicus); assay: Displacement of [3H]flunitrazepam from GABA-A receptor of rat forebrain tissue at 100 uM; summary of the method: as §5
[13] = target: T2, GABA-A receptor; anion channel (Rattus norvegicus); assay: Displacement of [3H]flunitrazepam from GABA-A receptor of rat cerebellar tissues at 100 uM; assay type: protein-complex assay; summary of the method: as §5
[14] = target: T1, GABA-A receptor; alpha-1/beta-2/gamma-2 (Rattus norvegicus); assay: Percent stimulation of GABA-induced currents in Xenopus Oocytes expressing rat GABA-A receptor alpha-1-beta-2-gamma-2 subunits at 20 uM; assay type: functional, cell-based; summary of the method: as §3
[15] = species: Rattus norvegicus; assay: Displacement of [35S]-TBPS from Gamma-aminobutyric acid A (GABA-A) receptor of rat cerebellar tissue at 100 uM; summary of the method: as §4
[16] = species: Rattus norvegicus; assay: Displacement of [35S]TBPS from Gamma-aminobutyric acid A (GABA-A) receptor of rat forebrain tissue at 100 uM; summary of the method: as §4
[17] = target: T2, GABA-A receptor; anion channel (Rattus norvegicus); assay: Displacement of [3H]-muscimol from Gamma-aminobutyric acid A (GABA-A) receptor of Rat forebrain at 100 uM
Summary of the method: as §5, with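 “[3H]muscimol” for “[3H]flunitrazepam”, “taken” for “set”, “GABA. Filters” for “diazepam. Samples”, “rinsed twice with ice-cold buffer” for “filtered on GF/B”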

[18] = target: T1, GABA-A receptor; alpha-1/beta-2/gamma-2 (Rattus norvegicus); assay: as §1; assay type: functional, cell-based; summary of the method: as §2; remark: listed apart in the source
[19] = target: T1, GABA-A receptor; alpha-1/beta-2/gamma-2 (Rattus norvegicus); assay: Percent stimulation of GABA-induced currents in Xenopus Oocytes expressing rat GABA-A receptor alpha-1-beta-2-gamma-2 subunits at 50 uM; assay type: functional, cell-based; summary of the method: as §3

Structure (SMILES) | Stimulation [1] [%] | Displacement [3] [%] | Displacement [4] [%] | Displacement [5] [%] | further results
O=C1C[C@H](NC(=O)OCc2ccccc2)CO1 (racemic) | 47 | – | – | – | –
CCCC1(CCC)C(=O)OC[C@H]1NC(=O)OCC (racemic) | 426 | 30 | 0 | 0 | –
CCCC1(CCC)C(=O)OC[C@@H]1NC(=O)OCc1ccccc1 [listing 1 of 2 here] | – | – | – | – | Stimulation [6]: 279%; Stimulation [7]: 324%
CCCC1(CCC)C(=O)OC[C@@H]1NC(=O)OCc1ccccc1 [listing 2 of 2 here] | – | – | – | – | Stimulation [8]: 123%
C=CCOC(=O)N[C@@H]1COC(=O)C1(CCC)CCC (racemic) | 765 | 50 | – | – | Stimulation [9]: 765%; Stimulation [10]: 26%; Displacement [11]: 0%; Stimulation [12]: 15%; Stimulation [13]: 0%; Stimulation [8]: 627%; Stimulation [14]: 229%; Stimulation [7]: 2130%
CCCC1(CCC)C(=O)OC[C@H]1NC(=O)OCc1ccccc1 | – | – | – | – | Stimulation [6]: 104%
C=CC[C@@H]1C(=O)OC[C@H]1NCc1ccccc1 (racemic) | -1 | – | – | – | –
O=C1C[C@H](NCc2ccccc2)CO1 (racemic) | 0 | – | – | – | –
C=CC[C@H]1C(=O)OC[C@H]1NCc1ccccc1 (racemic) | 73 | 60 | 0 | 0 | –
CCC1(C)CCSC1=O (centres undefined) | 352 | 25 | 0 | 0 | Stimulation [18]: 192%; Stimulation [9]: 386%; Stimulation [10]: 10%; Stimulation [14]: 39%
C=CCC1(CC=C)C(=O)OC[C@H]1NCc1ccccc1 (racemic) | 115 | 60 | -14 | 0 | –
CCCC1(CCC)C(=O)OC[C@H]1NC(=O)OC(C)(C)C (racemic) | 46 | – | – | – | –

Second part, led by results:

Stimulation [1] [%] | Displacement [3] [%] | Displacement [4] [%] | Displacement [5] [%] | Structure (SMILES) | further results
-16 | – | – | – | CCCC1(CCC)C(=O)OC[C@H]1NS(=O)(=O)c1cccs1 (racemic) | –
– | 85 | -25 | 0 | CCCC1(CCC)C(=O)OC[C@H]1NS(=O)(=O)c1ccc(Cl)cc1 (racemic) | Stimulation [2]: 23%
– | 70 | 0 | 0 | CCCC1(CCC)C(=O)OC[C@@H]1NC(=O)OCc1ccccc1 (stereo in doubt) | Stimulation [6]: 279%
-44 | – | -20 | 0 | CCCC1(CCC)C(=O)OC[C@H]1NS(=O)(=O)c1ccc(C(F)(F)F)cc1 (racemic) | Displacement [15]: 40%; Displacement [16]: 70%
330 | 75 | -25 | – | CCCC1(CCC)C(=O)OC[C@H]1NC(=O)Oc1ccccc1 (racemic) | Displacement [17]: 0%
420 | 65 | -15 | – | CCCC1(CCC)C(=O)OC[C@H]1NC(=O)c1ccccc1 (racemic) | Stimulation [9]: 420%; Stimulation [10]: 17%; Displacement [17]: 0%; Stimulation [8]: 648%; Stimulation [14]: 207%; Stimulation [7]: 557%
-22 | 80 | 0 | 0 | CCCC1(CCC)C(=O)OC[C@H]1NS(=O)(=O)c1ccc(OC)cc1 (racemic) | –
-1 | – | – | – | CCCC1(CCC)C(=O)OC[C@H]1NS(=O)(=O)N(C)C (racemic) | –
– | 75 | 0 | 0 | CCCC1(CCC)C(=O)OC[C@H]1NS(=O)(=O)c1ccc2ccccc2c1 (racemic) | Stimulation [19]: 4%
